Reference: paper PMC4112157 (Bioorganic & medicinal chemistry, 2014)
“Also recorded” adds a separate entry of the source. Where two headings read alike, the source gives them in different places.

Legend:
[1] = molecular target: T1, s15-LOX-1 (Glycine max, UniProt P08170); assay: Lipoxygenase UV-Vis-based IC50 assay, s15-LOX-1; assay type: biochemical, soybean
T1 sequence (P08170 1-839): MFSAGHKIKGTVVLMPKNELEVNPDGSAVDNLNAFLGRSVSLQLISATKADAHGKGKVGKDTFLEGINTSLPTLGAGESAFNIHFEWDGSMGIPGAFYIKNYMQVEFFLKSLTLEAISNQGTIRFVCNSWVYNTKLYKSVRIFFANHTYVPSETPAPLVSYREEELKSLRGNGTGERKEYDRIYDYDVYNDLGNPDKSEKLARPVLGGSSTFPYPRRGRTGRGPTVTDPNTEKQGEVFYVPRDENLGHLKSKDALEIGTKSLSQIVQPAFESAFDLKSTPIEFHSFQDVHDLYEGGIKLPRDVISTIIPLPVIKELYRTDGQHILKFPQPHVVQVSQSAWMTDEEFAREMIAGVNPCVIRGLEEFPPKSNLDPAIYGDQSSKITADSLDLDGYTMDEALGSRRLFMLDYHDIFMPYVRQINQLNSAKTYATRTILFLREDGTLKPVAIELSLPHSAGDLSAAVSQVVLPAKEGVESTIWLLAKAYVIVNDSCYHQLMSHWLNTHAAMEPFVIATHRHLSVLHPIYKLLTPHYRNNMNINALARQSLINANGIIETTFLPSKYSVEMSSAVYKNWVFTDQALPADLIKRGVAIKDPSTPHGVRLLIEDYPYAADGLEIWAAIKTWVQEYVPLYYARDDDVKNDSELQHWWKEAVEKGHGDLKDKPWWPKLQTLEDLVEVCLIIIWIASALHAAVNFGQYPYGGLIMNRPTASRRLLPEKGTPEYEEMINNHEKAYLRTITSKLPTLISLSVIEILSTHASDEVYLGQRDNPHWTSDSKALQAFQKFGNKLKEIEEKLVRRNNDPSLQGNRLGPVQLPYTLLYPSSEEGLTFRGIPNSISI

[2] = molecular target: T2, h5-LOX (Homo sapiens, UniProt P09917); assay: Oxo-lipid substrate activity, h5-LOX; assay type: biochemical; conditions: IC50 assay conditions, 10 μM oxo-lipid, UV-Vis 234/280 nm, LC-MS
T2 sequence (P09917 1-674): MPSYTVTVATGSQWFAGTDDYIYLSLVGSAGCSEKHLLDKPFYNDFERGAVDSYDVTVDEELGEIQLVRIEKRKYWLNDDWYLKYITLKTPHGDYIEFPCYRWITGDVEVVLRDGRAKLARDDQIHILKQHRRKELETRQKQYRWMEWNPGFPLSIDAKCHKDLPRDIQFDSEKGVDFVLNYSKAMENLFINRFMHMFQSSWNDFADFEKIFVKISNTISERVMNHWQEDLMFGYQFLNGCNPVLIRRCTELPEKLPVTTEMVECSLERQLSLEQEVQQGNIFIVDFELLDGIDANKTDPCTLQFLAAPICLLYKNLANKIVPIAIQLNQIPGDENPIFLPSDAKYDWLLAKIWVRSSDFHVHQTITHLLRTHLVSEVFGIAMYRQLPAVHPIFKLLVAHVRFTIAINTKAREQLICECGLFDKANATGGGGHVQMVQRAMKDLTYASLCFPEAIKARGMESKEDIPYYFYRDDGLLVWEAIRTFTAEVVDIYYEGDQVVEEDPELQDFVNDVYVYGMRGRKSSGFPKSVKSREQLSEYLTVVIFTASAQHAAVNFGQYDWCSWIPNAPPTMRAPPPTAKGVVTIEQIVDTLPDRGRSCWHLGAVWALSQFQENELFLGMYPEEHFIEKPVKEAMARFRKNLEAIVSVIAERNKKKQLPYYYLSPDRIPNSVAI

[3] = molecular target: T3, h12-LOX (Homo sapiens, UniProt P18054); assay: Oxo-lipid substrate activity, h12-LOX; assay type: biochemical
T3 sequence (P18054 1-663): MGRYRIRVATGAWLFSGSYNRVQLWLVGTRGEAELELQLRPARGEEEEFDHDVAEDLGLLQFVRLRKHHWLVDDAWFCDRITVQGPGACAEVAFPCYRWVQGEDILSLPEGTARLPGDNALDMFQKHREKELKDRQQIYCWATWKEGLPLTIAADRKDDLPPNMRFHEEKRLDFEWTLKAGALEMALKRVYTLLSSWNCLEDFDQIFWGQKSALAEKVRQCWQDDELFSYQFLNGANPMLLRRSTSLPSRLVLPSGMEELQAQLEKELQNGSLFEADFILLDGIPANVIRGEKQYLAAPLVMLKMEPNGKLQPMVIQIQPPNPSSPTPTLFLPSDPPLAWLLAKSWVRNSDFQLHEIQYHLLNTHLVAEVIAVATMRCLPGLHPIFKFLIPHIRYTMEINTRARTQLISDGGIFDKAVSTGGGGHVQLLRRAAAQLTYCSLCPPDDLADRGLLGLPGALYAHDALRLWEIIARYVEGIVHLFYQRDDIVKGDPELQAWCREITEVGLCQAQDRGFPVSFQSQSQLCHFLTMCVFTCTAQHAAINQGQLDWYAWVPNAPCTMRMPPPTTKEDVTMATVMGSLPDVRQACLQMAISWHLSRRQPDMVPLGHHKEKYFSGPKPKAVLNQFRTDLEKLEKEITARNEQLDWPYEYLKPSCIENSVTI

[4] = molecular target: T4, h15-LOX-1 (Homo sapiens, UniProt P16050); assay: Oxo-lipid substrate activity, h15-LOX-1; assay type: biochemical
T4 sequence (P16050 1-662): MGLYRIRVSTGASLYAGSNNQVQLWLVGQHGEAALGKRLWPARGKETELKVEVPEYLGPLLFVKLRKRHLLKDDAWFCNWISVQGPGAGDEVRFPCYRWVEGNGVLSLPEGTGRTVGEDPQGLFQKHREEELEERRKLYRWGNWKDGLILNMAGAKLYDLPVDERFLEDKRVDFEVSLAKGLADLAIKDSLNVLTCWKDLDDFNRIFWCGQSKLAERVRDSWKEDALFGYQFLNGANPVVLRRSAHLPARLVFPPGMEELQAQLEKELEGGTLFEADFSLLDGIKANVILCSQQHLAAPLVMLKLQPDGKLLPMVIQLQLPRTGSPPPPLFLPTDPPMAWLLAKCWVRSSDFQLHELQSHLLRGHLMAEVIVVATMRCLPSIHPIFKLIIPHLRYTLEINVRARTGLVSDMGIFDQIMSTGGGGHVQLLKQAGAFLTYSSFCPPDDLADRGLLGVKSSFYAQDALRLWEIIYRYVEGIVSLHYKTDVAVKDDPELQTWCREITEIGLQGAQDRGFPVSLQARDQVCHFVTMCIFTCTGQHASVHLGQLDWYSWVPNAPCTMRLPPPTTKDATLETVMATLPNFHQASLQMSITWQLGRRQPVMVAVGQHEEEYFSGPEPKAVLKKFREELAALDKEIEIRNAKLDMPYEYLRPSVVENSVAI

[5] = tested on: cytosolic calcium levels; conditions: cited from earlier work
[6] = molecular target: T4, h15-LOX-1; assay: Incubation activity assay; assay type: biochemical; conditions: time incubation experiments
[7] = molecular target: LOX isozymes; assay: Lipoxygenase UV-Vis-based IC50 assay, summary over LOX isozymes; assay type: biochemical
[8] = molecular target: T3, h12-LOX; assay: Steady-state inhibition kinetics, h12-LOX; assay type: biochemical; conditions: for Ki: 0.4–10 μM AA, 25 mM HEPES pH 8.0, 0.01% Triton X-100, Dixon plot and replot
Outline: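 Enzyme added to start the reaction in a stirred cuvette containing 0.4–10 μM arachidonic acid, 25 mM HEPES (pH 8.0) and 0.01% Triton X-100. 12-HpETE formation followed at 234 nm (ε = 25,000 M−1cm−1) across substrate and inhibitor concentrations, with Dixon series at 0.6, 1, 3 and 9 μM AA. Dixon plot and slope-vs-[inhibitor] replot give Kic (dissociation from enzyme) and Kiu (from enzyme–substrate complex).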

[9] = IC50 assay conditions, 10 μM oxo-lipid, UV-Vis 234/280 nm, LC-MS
[10] = IC50 assay conditions, 10 μM oxo-lipid, UV-Vis 234/280 nm
[11] = incubation conditions, 10 μM, on ice 15 minutes, HPLC and LC-MS

Row | IC50 [1] [µM] | mode of inhibition (time dependence) [6] | substrate activity [3, 11] | Ki ([8]; Kic) [µM] | Ki ([8]; Kiu) [µM] | IC50 ([7]; read-out: IC50 against the other LOX isozymes, LOX isozymes other than h12-LOX) [µM] | substrate activity [4, 11] | SMILES | substrate activity [2] | substrate activity [3, 9] | substrate activity [4, 10] | concentration with calcium effects (as low as) [5] [nM] | concentration with effects on cytosolic calcium levels [5] [µM] | IC50 ([7]; read-out: IC50 for all LOXs, all LOXs studied) [µM] | mode of inhibition (steady state) ([8]; steady state inhibition kinetics)
1 | > 100 | – | – | – | – | – | – | CCCCC/C=C\C/C=C\C/C=C\C=C\C(=O)CCCC(=O)O [5-oxo-ETE, 5-oxo-6,8,11,14-(E,Z,Z,Z)-eicosatetraenoic acid] | no change of absorbance at 234 nm or 280 nm | no change of absorbance at 234 nm or 280 nm | no change of absorbance at 234 nm or 280 nm | – | – | – | –
2 | > 100 | irreversible inhibition | – | – | – | – | – | CCCCC/C=C\CC(=O)/C=C/C=C\C/C=C\CCCC(=O)O [12-oxo-ETE, 12-oxo-5,8,10,14-(Z,Z,E,Z)-eicosatetraenoic acid] | no change of absorbance at 234 nm or 280 nm | – | no change of absorbance at 234 nm or 280 nm | 10 | 10 | – | –
3 | – | – | not a substrate | 0.087 ± 0.008 | 2.1 ± 0.8 | > 25 | not a substrate | CCCCCC(=O)/C=C/C=C\C/C=C\C/C=C\CCCC(=O)O [15-oxo-ETE, 15-oxo-5,8,11,13-(Z,Z,Z,E)-eicosatetraenoic acid] | multiple oxidation products were formed | not a substrate | – | – | – | – | mixed inhibitor; also recorded: mixed inhibition

Row | SMILES | IC50 [1] [µM] | mode of inhibition (time dependence) [6] | substrate activity [3, 11] | Ki ([8]; Kic) [µM] | Ki ([8]; Kiu) [µM] | IC50 ([7]; read-out: IC50 against the other LOX isozymes, LOX isozymes other than h12-LOX) [µM] | substrate activity [4, 11] | substrate activity [2] | substrate activity [3, 9] | substrate activity [4, 10] | concentration with calcium effects (as low as) [5] [nM] | concentration with effects on cytosolic calcium levels [5] [µM] | IC50 ([7]; read-out: IC50 for all LOXs, all LOXs studied) [µM] | mode of inhibition (steady state) ([8]; steady state inhibition kinetics)
4 | CCCCCC(=O)/C=C/C=C\CCCCCCCC(=O)O [13-oxo-ODE, 13-oxo-9,11-(Z,E)-octadecadienoic acid] | > 100 | – | – | – | – | – | – | – | – | – | – | – | > 100 | –
